In brackets after ≈: the same amount, converted by molar mass.
Key:
Assay type in all cases: functional
Providencia rettgeri = experiment: Minimum inhibitory concentration against Providencia rettgeri. (M1771)
Procedure, shortened: (§1)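 MICs were determined by standard microtitration against a panel of 11 bacterial strains. Aqueous stock solutions were prepared with 0.1 N sodium or potassium hydroxide.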

Enterococcus faecalis = experiment: Minimum inhibitory concentration against Streptococcus faecalis (MGH-2).; procedure, shortened: as §1
Escherichia coli [1] = experiment: Potency against Escherichia coli (H560)
Streptococcus pneumoniae = experiment: Minimum inhibitory concentration against Streptococcus pneumoniae (SV-1).; procedure, shortened: as §1
Staphylococcus aureus [2] = experiment: Minimum inhibitory concentration against Staphylococcus aureus (H-228).; procedure, shortened: as §1
Enterobacter [3] = experiment: Minimum inhibitory concentration against gram-negative enterobacteriaceae.
Procedure, shortened: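 This value is the geometric mean of microtitration MICs for the Gram-negative Enterobacteriaceae strains in the 11-organism panel. Aqueous stocks were prepared in 0.1 N sodium or potassium hydroxide.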

Mus musculus [4] = experiment: In vivo activity against Streptococcus pneumoniae (po); conditions: read-out: PD50
Procedure, shortened: (§2)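 Median protective dose (PD50, mg/kg) measured in acute, lethal, systemic infections in female Charles River CD-1 mice. A single dose of compound was given at the time of bacterial challenge. Aqueous stock solutions were made with 0.1 N sodium or potassium hydroxide.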

Mus musculus [5] = experiment: In vivo activity against Escherichia coli (po); conditions: read-out: PD50; procedure, shortened: as §2
Mus musculus [6] = experiment: In vivo activity against Escherichia coli (sc); conditions: read-out: PD50; procedure, shortened: as §2
Mus musculus [7] = experiment: In vivo activity against Streptococcus pneumoniae (sc); conditions: read-out: PD50; procedure, shortened: as §2
Staphylococcus aureus [8] = experiment: Minimum inhibitory concentration against Staphylococcus aureus (UC76).; procedure, shortened: as §1
Mus musculus [9] = experiment: In vivo activity against Pseudomonas aeruginosa (po); conditions: read-out: PD50; procedure, shortened: as §2
Escherichia coli [10] = experiment: Potency against Gram-negative mean
Escherichia coli [11] = experiment: Minimum inhibitory concentration against Escherichia coli (vogel); procedure, shortened: as §1
Escherichia coli [12] = experiment: Minimum inhibitory concentration against Escherichia coli (H560); procedure, shortened: as §1
Mus musculus [13] = experiment: In vivo activity against Streptococcus pyogenes (po); conditions: read-out: PD50; procedure, shortened: as §2
Streptococcus pyogenes = experiment: Minimum inhibitory concentration against Streptococcus pyogenes (C203).; procedure, shortened: as §1
Mus musculus [14] = experiment: In vivo activity against Streptococcus pyogenes (sc); conditions: read-out: PD50; procedure, shortened: as §2
Klebsiella pneumoniae = experiment: Minimum inhibitory concentration against Klebsiella pneumoniae (MGH-2); procedure, shortened: as §1
Mus musculus [15] = experiment: In vivo activity against Pseudomonas aeruginosa (sc); conditions: read-out: PD50; procedure, shortened: as §2
Enterobacter cloacae = experiment: Minimum inhibitory concentration against Enterobacter cloacae. (MA2446).
Pseudomonas aeruginosa = experiment: Minimum inhibitory concentration against Pseudomonas aeruginosa. (UI-18); procedure, shortened: as §1
Enterobacter [16] = experiment: Minimum inhibitory concentration as geometric mean calculated for the gram-negative enterobacteriaceae.
Procedure, shortened: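 MICs were determined by standard microtitration. The value is the geometric mean of the MICs across the Gram-negative Enterobacteriaceae strains in the test panel.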

| SMILES | MIC (Providencia rettgeri) | MIC (Enterococcus faecalis) | MIC (Streptococcus pneumoniae) | MIC (Staphylococcus aureus [2]) | ED50 (Mus musculus [4]) | ED50 (Mus musculus [5]) | ED50 (Mus musculus [6]) | ED50 (Mus musculus [7]) | MIC (Staphylococcus aureus [8]) | ED50 (Mus musculus [9]) | MIC (Escherichia coli [11]) | MIC (Escherichia coli [12]) | ED50 (Mus musculus [13]) | MIC (Streptococcus pyogenes) | ED50 (Mus musculus [14]) | MIC (Klebsiella pneumoniae) | ED50 (Mus musculus [15]) | MIC (Enterobacter cloacae) | MIC (Pseudomonas aeruginosa) | further results |
| --- | --- | --- | --- | --- | --- | --- | --- | --- | --- | --- | --- | --- | --- | --- | --- | --- | --- | --- | --- | --- |
| CCNCC1CCN(c2c(F)cc3c(=O)c(C(=O)O)cn(CC)c3c2F)C1 (configuration not stated) [MERAFLOXACIN] | 0.4 mg/L (≈ 1.05 µM) | 0.1 mg/L (≈ 0.264 µM) | 0.1 mg/L (≈ 0.264 µM) | 0.1 mg/L (≈ 0.264 µM) | 20 mg/kg | 12 mg/kg | 2 mg/kg | 4 mg/kg | 0.05 mg/L (≈ 0.132 µM) | > 200 mg/kg | 0.1 mg/L (≈ 0.264 µM) | 0.1 mg/L (≈ 0.264 µM) | 9 mg/kg | 0.1 mg/L (≈ 0.264 µM) | 3 mg/kg | 0.2 mg/L (≈ 0.527 µM) | 76 mg/kg | 0.2 mg/L (≈ 0.527 µM) | 1.6 mg/L (≈ 4.22 µM) | Log (Escherichia coli [1]): 6.59 1/M MIC; MIC (Enterobacter [3]): 0.17 mg/L (≈ 0.448 µM); Log (Escherichia coli [10]): 6.35 1/M MIC |
| CCn1cc(C(=O)O)c(=O)c2cc(F)c(N3CCNCC3)cc21 [NORFLOXACIN] | 0.05 mg/L (≈ 0.157 µM) | 1.6 mg/L (≈ 5.01 µM) | 1.6 mg/L (≈ 5.01 µM) | 0.8 mg/L (≈ 2.51 µM) | > 100 mg/kg | 4 mg/kg | 0.6 mg/kg | > 100 mg/kg | 0.05 mg/L (≈ 0.157 µM) | 76 mg/kg | 0.025 mg/L (≈ 0.0783 µM) | 0.1 mg/L (≈ 0.313 µM) | > 100 mg/kg | 0.8 mg/L (≈ 2.51 µM) | 45 mg/kg | 0.05 mg/L (≈ 0.157 µM) | 11 mg/kg | 0.1 mg/L (≈ 0.313 µM) | 0.2 mg/L (≈ 0.626 µM) | MIC (Enterobacter [16]): 0.06 mg/L (≈ 0.188 µM) |
